Here are results for 15 compounds from ChEMBL document CHEMBL2311282, “Asymmetric synthesis and anti-protozoal activity of the 8,4'-oxyneolignans virolin, surinamensin and analogues” (Eur J Med Chem, 2013).

One may read the IC50 as the concentration needed to halve the response being measured. A high value points to weaker potency.

Values after ≈ are worked out from the molar mass of the structure shown.

A short description of data set [1]: Toxicity against rat L6 cells after 72 hrs by Alamar blue assay. In kind it is cell-based. The method, boiled down:
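Cytotoxicity was measured on the L6 rat skeletal myoblast cell line, with podophyllotoxin as the positive control.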

The subject of the next data set is Leishmania donovani. The data set is described as follows: Anti-protozoal activity against Leishmania donovani MHOM-ET-67/L82 amastigotes after 72 hrs by Alamar blue assay. The note with it: MHOM-ET-67/L82, 72 h. In kind it is functional, organism-based. (Resazurin is reduced to fluorescent resorufin, in cell work by metabolically active cells.)
The next data set relates to Plasmodium falciparum. The data set is described as follows: Anti-protozoal activity against Plasmodium falciparum K1 IEF stage after 72 hrs by [3H]hypoxanthine incorporation assay. Format: functional, organism-based. The method, boiled down: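 P. falciparum K1 strain was tested at the IEF stage, with chloroquine as the positive control.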

Consider `C/C=C/c1ccc(O[C@H](C)[C@@H](O)c2ccc(OC)c(OC)c2)c(OC)c1`, for which, in data set [1], the IC50 at 72 h worked out at 13.2 µg/mL (≈ 36.8 µM). Also, the half-maximal inhibitory concentration (IC50) turned out to be 10.6 µg/mL (≈ 29.6 µM) in the data set with Leishmania donovani and 1.71 µg/mL (≈ 4.77 µM) in the data set with Plasmodium falciparum.
In turn, `COc1ccc([C@H](O)[C@@H](C)Oc2ccc(Br)cc2OC)cc1` had a 50% inhibitory concentration (IC50) at 72 h in data set [1] of 13.5 µg/mL (≈ 36.8 µM). Also, the figures for the IC50 in the data set on Leishmania donovani and with Plasmodium falciparum were 4.79 µg/mL (≈ 13 µM) and 4.31 µg/mL (≈ 11.7 µM), respectively.
For the compound `CCN(CC)CCCC(C)Nc1ccnc2cc(Cl)ccc12` (stereo unspecified) [CHLOROQUINE], the midpoint of inhibition in the data set on Plasmodium falciparum, the IC50, lay at 0.54 µg/mL (≈ 1.69 µM).
Compound `COCO[C@H](c1ccc(OC)c(OC)c1)[C@@H](C)Oc1ccc(Br)cc1OC` displayed an IC50 at 72 h in data set [1] of 50.6 µg/mL (≈ 115 µM). Further, the IC50 in the data set with Leishmania donovani turned out to be 60.3 µg/mL (≈ 137 µM); in the data set on Plasmodium falciparum it was 49.3 µg/mL (≈ 112 µM).
Compound `C/C=C/c1ccc(O[C@H](C)[C@@H](O)c2ccc3c(c2)OCO3)c(OC)c1` had a half-inhibitory concentration (IC50) at 72 h in data set [1] of 15.3 µg/mL (≈ 44.7 µM). Also, the half-maximal inhibitory concentration (IC50) in the data set on Leishmania donovani is 6.82 µg/mL (≈ 19.9 µM); with Plasmodium falciparum, 4.59 µg/mL (≈ 13.4 µM).
The compound `COc1cc(-c2ccccc2)ccc1O[C@H](C)[C@@H](O)c1ccccc1` came in with an IC50 at 72 h in data set [1] of 11.2 µg/mL (≈ 33.5 µM). The IC50 in the data set with Leishmania donovani is 2.48 µg/mL (≈ 7.42 µM); with Plasmodium falciparum, 5.99 µg/mL (≈ 17.9 µM).
For the compound `C/C=C/c1ccc(O[C@H](C)[C@H](O)c2ccc3c(c2)OCO3)c(OC)c1`, the IC50 at 72 h in data set [1] stood at 14.7 µg/mL (≈ 42.9 µM). Also, the IC50 with Leishmania donovani was 10.2 µg/mL (≈ 29.8 µM); in the data set with Plasmodium falciparum, 1.73 µg/mL (≈ 5.05 µM).
In data set [1], `C/C=C/c1ccc(O[C@H](C)[C@@H](O)c2ccccc2)c(OC)c1` displayed an IC50 at 72 h of 11.9 µg/mL (≈ 39.9 µM). The concentration for half-maximal inhibition (IC50) is 2.29 µg/mL (≈ 7.67 µM) in the data set with Leishmania donovani and 3.23 µg/mL (≈ 10.8 µM) in the data set on Plasmodium falciparum.
On the same counts, the results for `C/C=C/c1ccc(O[C@H](C)[C@@H](OCOC)c2ccccc2)c(OC)c1` are 52.3 µg/mL (≈ 153 µM), 52.5 µg/mL (≈ 153 µM) and 47.3 µg/mL (≈ 138 µM).
`COc1ccc(C(=O)[C@@H](C)Oc2ccc(Br)cc2OC)cc1OC` returned a half-maximal inhibitory concentration (IC50) at 72 h in data set [1] of 41.6 µg/mL (≈ 105 µM). Further, the IC50 with Leishmania donovani was determined as 12.1 µg/mL (≈ 30.6 µM); with Plasmodium falciparum, 3.12 µg/mL (≈ 7.89 µM).
In turn, `COc1ccc([C@@H](O)[C@@H](C)Oc2ccc(Br)cc2OC)cc1OC` came in with a half-inhibitory concentration (IC50) at 72 h in data set [1] of 20.9 µg/mL (≈ 52.6 µM). The results for the IC50 with Leishmania donovani and in the data set on Plasmodium falciparum were 10.8 µg/mL (≈ 27.2 µM) and 2.5 µg/mL (≈ 6.29 µM), respectively.
Regarding `C/C=C/c1ccc(O[C@H](C)[C@@H](O)c2ccc(OC)cc2)c(OC)c1`, the midpoint of inhibition in data set [1], the IC50 at 72 h, lay at 15.5 µg/mL (≈ 47.2 µM). Further, the half-inhibitory concentration (IC50) in the data set on Leishmania donovani came to 5.54 µg/mL (≈ 16.9 µM); in the data set with Plasmodium falciparum it was 1.33 µg/mL (≈ 4.05 µM).
As for `COc1cc(Br)ccc1O[C@H](C)[C@H](O)c1ccc2c(c1)OCO2`, the IC50 at 72 h in data set [1] is 48.2 µg/mL (≈ 126 µM). Moreover, the half-maximal inhibitory concentration (IC50) worked out at 9.2 µg/mL (≈ 24.1 µM) in the data set with Leishmania donovani and 10.8 µg/mL (≈ 28.3 µM) with Plasmodium falciparum.
In the data set on Leishmania donovani, `CCCCCCCCCCCCCCCCOP(=O)([O-])OCC[N+](C)(C)C` [MILTEFOSINE] yielded an IC50 of 0.144 µg/mL (≈ 0.353 µM).
With `COc1cc(Br)ccc1O[C@H](C)[C@@H](O)c1cc(OC)c(OC)c(OC)c1`, the IC50 at 72 h in data set [1] turned out to be 20.3 µg/mL (≈ 47.5 µM). The 50% inhibitory concentration (IC50) with Leishmania donovani was 11.3 µg/mL (≈ 26.4 µM); in the data set on Plasmodium falciparum it was 8.47 µg/mL (≈ 19.8 µM).
